Consider four molecules from publication PMC11491786 (Zoological Research, 2024).

Data set [1] concerns the target T1, PK (Homo sapiens, UniProt P03952). Nature of the data set: SPR, PK over LE6-coupled chip. The format is binding.
In data set [2] the target is T1, PK. Briefly: Chromogenic assay, PK. The format is biochemical.
Target sequence in this assay (P03952 391-638 limits assumed): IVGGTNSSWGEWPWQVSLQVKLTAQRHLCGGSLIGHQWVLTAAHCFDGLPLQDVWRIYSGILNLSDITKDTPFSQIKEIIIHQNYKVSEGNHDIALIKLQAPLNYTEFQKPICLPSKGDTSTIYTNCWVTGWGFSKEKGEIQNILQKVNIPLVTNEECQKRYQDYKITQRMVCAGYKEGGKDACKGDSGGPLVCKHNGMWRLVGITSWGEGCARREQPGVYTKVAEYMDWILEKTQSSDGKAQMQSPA
Target sequence in this assay (P03952 20-390 partner limits assumed): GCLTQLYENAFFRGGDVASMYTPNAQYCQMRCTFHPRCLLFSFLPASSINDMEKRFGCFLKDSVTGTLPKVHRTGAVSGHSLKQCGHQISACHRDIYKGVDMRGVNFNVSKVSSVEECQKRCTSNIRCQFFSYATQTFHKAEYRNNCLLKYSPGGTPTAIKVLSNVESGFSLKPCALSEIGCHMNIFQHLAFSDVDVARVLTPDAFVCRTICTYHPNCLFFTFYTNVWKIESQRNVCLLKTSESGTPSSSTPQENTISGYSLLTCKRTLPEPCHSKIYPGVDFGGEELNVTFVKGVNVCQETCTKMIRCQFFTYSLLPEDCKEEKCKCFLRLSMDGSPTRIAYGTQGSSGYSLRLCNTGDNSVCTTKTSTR
For data set [3], the target named is T2, FXIIa (Homo sapiens, UniProt P00748).
T2 sequence (P00748 373-615 limits assumed): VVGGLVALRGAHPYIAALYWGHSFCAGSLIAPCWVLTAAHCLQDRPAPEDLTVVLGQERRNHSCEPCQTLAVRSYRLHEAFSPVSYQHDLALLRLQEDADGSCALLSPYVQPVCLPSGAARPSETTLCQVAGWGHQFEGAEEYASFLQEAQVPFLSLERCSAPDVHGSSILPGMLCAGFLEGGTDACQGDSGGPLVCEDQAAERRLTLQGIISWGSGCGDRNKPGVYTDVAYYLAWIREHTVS
T2 sequence (P00748 20-372 partner limits assumed): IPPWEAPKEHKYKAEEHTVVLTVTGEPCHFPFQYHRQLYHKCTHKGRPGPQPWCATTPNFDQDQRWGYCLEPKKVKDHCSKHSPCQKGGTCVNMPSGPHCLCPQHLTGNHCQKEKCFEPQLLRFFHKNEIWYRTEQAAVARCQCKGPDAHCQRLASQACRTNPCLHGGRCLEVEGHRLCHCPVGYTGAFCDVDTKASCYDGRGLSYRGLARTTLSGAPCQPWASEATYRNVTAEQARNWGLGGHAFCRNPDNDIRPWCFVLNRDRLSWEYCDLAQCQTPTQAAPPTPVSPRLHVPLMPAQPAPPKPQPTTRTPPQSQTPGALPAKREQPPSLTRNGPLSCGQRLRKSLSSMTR
Briefly: SPR, FXIIa over LE6-coupled chip. The following applies: read-out: Kd (dissociation rate constant). The format is binding. On the technique in general: SPR reads the build-up and loss of mass on a sensor chip optically.

The target of data set [4] is T2, FXIIa. Nature of the data set: Chromogenic assay, FXIIa. The format is biochemical.
A further data set deals with erythrocytes. Nature of the data set: Hemolysis assay. The format is cell-based, human. The following applies: up to 200 μg/mL (285 μmol/L), 30 min, 37 °C, PBS pH 7.2, 540 nm. In short, it runs like this: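 Human blood was centrifuged for 10 min at 3 500 r/min and 25°C. The erythrocytes were resuspended in PBS (0.01 mol/L, pH 7.2) and exposed to test compound (12.5–200 µg/mL, plus 0) or 0.1% Triton X-100 (positive control) for 30 min at 37°C. Samples were spun 5 min at 3 500 r/min and the supernatant A540 read; n=2–3.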

The test system of the next data set is HEK 293T cells. Nature of the data set: Cytotoxicity assay. The format is cell-based, human. Conditions: 12.5 to 200 μg/mL, 8 h, CCK8. In short, it runs like this:
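HEK 293T cells were grown in DMEM/F-12 with 10% FBS and 1% penicillin-streptomycin at 37°C, 5% CO2. They were seeded at 3×10^4 cells/well and allowed 12 h to adhere. Test compound (12.5–200 µg/mL, plus 0) was added for 8 h. CCK-8 was then added for 3 h and OD450 read. Viability is given as % of untreated control; n=8–12.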

The next data set relates to mouse splenocytes. Briefly: Cytotoxicity assay. Conditions: 12.5 to 200 μg/mL, 8 h, CCK8. The format is cell-based. In short, it runs like this:
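Mouse splenocytes were prepared by crushing fresh spleens in PBS and passing them through a 200-mesh sieve. Cells were cultured in RPMI1640 at 37°C, 5% CO2, seeded at 2×10^5 cells/well and given 12 h to settle. Test compound (12.5–200 µg/mL, plus 0) was added for 8 h, followed by CCK-8 for 3 h and an OD450 read. Viability is reported as % of control; n=8–12.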

For data set [5], the system named is mouse peritoneal macrophages. Briefly: Cytotoxicity assay. Conditions: 12.5 to 200 μg/mL, 8 h, CCK8. The format is cell-based. In short, it runs like this: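 Peritoneal macrophages were elicited in mice with i.p. 3% thioglycollate broth and collected by PBS lavage after 3 days. Cells were cultured in RPMI1640 at 37°C, 5% CO2, seeded at 1×10^6 cells/well and allowed 12 h to adhere. Test compound (12.5–200 µg/mL, plus 0) was added for 8 h, then CCK-8 for 3 h and OD450 read. Viability is expressed as % of control; n=8–12.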

Another data set has as its system male C57BL/6 J mice. Nature of the data set: Bleeding assay. The format is in vivo, mouse. In short, it runs like this:
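Dosing 15 min before cutting: test compound at 0.5 or 2 mg/kg i.v., 0.9% saline (control) or heparin sodium 2 500 U/kg (reference). Mice were male C57BL/6J, 6 weeks old, 18–20 g, n=6–7. Tail cut 2 mm from the tip and immersed in sterile saline at 37°C. Bleeding time recorded until blood flow stopped.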

The next data set concerns male C57BL/6J mice. Briefly: FeCl3-induced carotid artery thrombosis. The format is in vivo, mouse. The following applies: 2 500 U/kg i.v., 10% FeCl3, 5 min and 10 min, vs PBS-treated group. In short, it runs like this: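 Male C57BL/6J mice (6 weeks old, n=6–7) were given i.v. saline (100 µL; control), heparin sodium 2 500 U/kg, or test compound at 0.5 or 2 mg/kg, 5 min before induction, under anaesthesia. Filter paper with 10% (w/v) FeCl3 was applied to the exposed left carotid artery for 30 s. Flow in the region of interest was followed by laser speckle perfusion imaging for 30 min, with images analysed at 5 and 10 min. Occlusion was scored as a red-to-blue change.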

The subject of another data set is acute IS patients. The following applies: ref Kim, 2019; Simão et al., 2017; cited from earlier work.
The target of data set [6] is T3, activated factor XII (FXIIa) (UniProt P00748 20-372; P00748 373-615).
T3 sequence (looked up) 1: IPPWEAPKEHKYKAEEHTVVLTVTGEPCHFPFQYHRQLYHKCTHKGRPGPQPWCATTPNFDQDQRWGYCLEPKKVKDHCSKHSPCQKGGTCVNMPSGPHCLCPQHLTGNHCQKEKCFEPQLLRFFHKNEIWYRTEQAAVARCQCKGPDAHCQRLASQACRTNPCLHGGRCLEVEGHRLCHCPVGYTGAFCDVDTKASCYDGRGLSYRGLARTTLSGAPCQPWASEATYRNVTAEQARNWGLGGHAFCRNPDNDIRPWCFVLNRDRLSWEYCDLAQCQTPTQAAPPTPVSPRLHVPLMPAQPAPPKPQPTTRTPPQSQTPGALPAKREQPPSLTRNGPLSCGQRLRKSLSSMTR
T3 sequence (looked up) 2: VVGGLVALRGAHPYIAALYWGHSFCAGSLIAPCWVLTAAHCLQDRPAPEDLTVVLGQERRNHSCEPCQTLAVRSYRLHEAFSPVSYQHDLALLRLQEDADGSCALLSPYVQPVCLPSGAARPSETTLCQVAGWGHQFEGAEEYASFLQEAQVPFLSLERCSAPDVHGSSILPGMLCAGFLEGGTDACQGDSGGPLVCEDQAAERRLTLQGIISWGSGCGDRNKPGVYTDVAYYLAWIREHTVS
Briefly: cell-based or functional assay.

In data set [7] the target is T4, plasma kallikrein (PK) (UniProt P03952 20-390; P03952 391-638). Nature of the data set: SPR.
For data set [8], the target named is T3, activated factor XII (FXIIa). Nature of the data set: SPR.
Data set [9] addresses T4, plasma kallikrein (PK). Briefly: chromogenic enzyme inhibition assay.
Data set [10] deals with T3, activated factor XII (FXIIa). Nature of the data set: chromogenic enzyme inhibition assay.

No end group written: not given here.

T4 sequence (P03952 20-390, chain 1 of 2): as the sequence (P03952 20-390 partner limits assumed) above
T4 sequence (P03952 391-638, chain 2 of 2): as the sequence (P03952 391-638 limits assumed) above

What is called IC50 is the point on the concentration scale where inhibition reaches its midpoint. Higher therefore signals weaker potency in that assay. For orientation: inhibition means the percentage by which the read-out fell short of the control. Consider LSEEPE [LE6, Leu-Ser-Glu-Glu-Pro-Glu], for which the kon on PK [1] (read-out: Ka (association rate constant)) was found to be 1790 M⁻¹ s⁻¹. Besides, the koff is 0.0141 s⁻¹ at PK [1] (read-out: Kd (dissociation rate constant)) and 0.118 s⁻¹ on FXIIa [3]. Besides, the IC50 at PK [2] is approximately 71 µM; against FXIIa [4], 71 µM. The inhibition at 285 µM on FXIIa [4] (read-out: inhibition rate of FXIIa) is 88.6%. In the data set on erythrocytes, the hemolysis entry is “no hemolytic side effects”. Besides, the “toxic effects on proliferation” value (in the data set with HEK 293T cells; in the data set with mouse splenocytes; in data set [5]) was “no toxic effects” in each case. Besides, in the data set on male C57BL/6 J mice (0.5 mg/kg i.v., 15 min before tail cut, n=6–7), the bleeding time result is reported as “without notably extending bleeding time”. Moreover, in the data set with male C57BL/6 J mice (LE6 2 mg/kg i.v. vs heparin sodium 2 500 U/kg i.v.), the “bleeding time relative to heparin sodium” value was “approximately half that induced by the clinically anticoagulant heparin sodium”.
For the molecule heparin sodium, in the data set with male C57BL/6J mice, the “blood flow after FeCl3-induction” value is “increased blood flow at 5 min and 10 min”.
As for tissue plasminogen activator [tPA], the “efficacy in acute IS” value in the data set with acute IS patients is on record as “efficacious when administered within 4.5 hours of stroke onset”.
Broadly, the Kd is the free concentration of one partner at which half of the binding sites on the other are occupied at equilibrium, for simple one-to-one binding. A higher Kd goes with a looser complex. As a reminder, the Ki is a measure of affinity in units of concentration, obtained from inhibition or displacement. As for LSEEPE [oligopeptide LE6 (Leu-Ser-Glu-Glu-Pro-Glu)], the “FXIIa activity on chromogenic substrate S-2302, IC50” value in data set [6] was 71 µM. The Kd is 7.88 µM with plasma kallikrein (PK) [7] and 46.4 µM in data set [8]. For the same molecule, the figures for the Ki (in the data set with plasma kallikrein (PK) [9]; in [10]) were 44 µM and 6.37 µM, respectively.
